Data as given in ChEMBL document CHEMBL5058577, “EUbOPEN Chemogenomics Library 2 (Multiplex)” (2022).

Tested on: U2OS
Assay: Multiplex assay against U2OS
Format: toxicity, cell-based
Conditions: human
Procedure, shortened: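 Per cents of healthy-nucleus cells form the tubulin, mitochondrial-mass and membrane-permeability phenotype values. Live cells were stained at seeding with Hoechst33342, BioTracker Green Microtubule Cytoskeleton Dye, MitoTracker Red and Annexin V Alexa Fluor 680. After compound addition they were imaged on a CQ1 microscope at 37°C and 5% CO2, and CellPathfinder machine-learning gating split them into Hoechst high-intensity objects or normal cells, normal cells into healthy, pyknosed or fragmented nuclei, and pyknosed cells into mitotic or apoptotic.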

[1] = 12 h, 1 µM, compound concentration 1 uM, replicate 1
[2] = 12 h, 1 µM, compound concentration 1 uM, replicate 2
[3] = 12 h, 10 µM, compound concentration 10 uM, replicate 1
[4] = 12 h, 10 µM, compound concentration 10 uM, replicate 2
[5] = 24 h, 1 µM, compound concentration 1 uM, replicate 1
[6] = 24 h, 1 µM, compound concentration 1 uM, replicate 2
[7] = 24 h, 10 µM, compound concentration 10 uM, replicate 1
[8] = 24 h, 10 µM, compound concentration 10 uM, replicate 2
[9] = 48 h, 1 µM, compound concentration 1 uM, replicate 1
[10] = 48 h, 1 µM, compound concentration 1 uM, replicate 2
[11] = 48 h, 10 µM, compound concentration 10 uM, replicate 1
[12] = 48 h, 10 µM, compound concentration 10 uM, replicate 2

Cl.NCCc1ccc(O)c(O)c1 [DOPAMINE HYDROCHLORIDE]
Population Apoptotic (%) [1]: 100%
Population Fragmented Nuclei (%) [1]: 23%
Population Healthy Nuclei (%) [1]: 67%
Population Hoechst High Intensity Objects (%) [1]: 3%
Population Membrane Permeable-Phenotype (%) [1]: 5%
Population Mitochondria Different-Phenotype (%) [1]: 1%
Population Mitotic Cells (%) [1]: 0%
Population Normal (%) [1]: 96%
Population Pyknosed Nuclei (%) [1]: 9%
Population Tubulin-Different-Phenotype (%) [1]: 2%
Total Cell Count [1]: 237
Population Apoptotic (%) [2]: 83%
Population Fragmented Nuclei (%) [2]: 15%
Population Healthy Nuclei (%) [2]: 72%
Population Hoechst High Intensity Objects (%) [2]: 1%
Population Membrane Permeable-Phenotype (%) [2]: 8%
Population Mitochondria Different-Phenotype (%) [2]: 2%
Population Mitotic Cells (%) [2]: 16%
Population Normal (%) [2]: 98%
Population Pyknosed Nuclei (%) [2]: 11%
Population Tubulin-Different-Phenotype (%) [2]: 5%
Total Cell Count [2]: 104
Population Apoptotic (%) [3]: 80%
Population Fragmented Nuclei (%) [3]: 21%
Population Healthy Nuclei (%) [3]: 65%
Population Hoechst High Intensity Objects (%) [3]: 3%
Population Membrane Permeable-Phenotype (%) [3]: 2%
Population Mitochondria Different-Phenotype (%) [3]: 1%
Population Mitotic Cells (%) [3]: 20%
Population Normal (%) [3]: 96%
Population Pyknosed Nuclei (%) [3]: 12%
Population Tubulin-Different-Phenotype (%) [3]: 1%
Total Cell Count [3]: 204
Population Apoptotic (%) [4]: 75%
Population Fragmented Nuclei (%) [4]: 18%
Population Healthy Nuclei (%) [4]: 76%
Population Hoechst High Intensity Objects (%) [4]: 0%
Population Membrane Permeable-Phenotype (%) [4]: 4%
Population Mitotic Cells (%) [4]: 25%
Population Normal (%) [4]: 100%
Population Pyknosed Nuclei (%) [4]: 4%
Total Cell Count [4]: 95
Population Apoptotic (%) [5]: 90%
Population Fragmented Nuclei (%) [5]: 18%
Population Healthy Nuclei (%) [5]: 69%
Population Hoechst High Intensity Objects (%) [5]: 4%
Population Membrane Permeable-Phenotype (%) [5]: 7%
Population Mitochondria Different-Phenotype (%) [5]: 2%
Population Mitotic Cells (%) [5]: 10%
Population Normal (%) [5]: 95%
Population Pyknosed Nuclei (%) [5]: 11%
Population Tubulin-Different-Phenotype (%) [5]: 5%
Total Cell Count [5]: 263
Population Apoptotic (%) [6]: 80%
Population Fragmented Nuclei (%) [6]: 14%
Population Healthy Nuclei (%) [6]: 77%
Population Hoechst High Intensity Objects (%) [6]: 1%
Population Membrane Permeable-Phenotype (%) [6]: 4%
Population Mitochondria Different-Phenotype (%) [6]: 1%
Population Mitotic Cells (%) [6]: 20%
Population Normal (%) [6]: 98%
Population Pyknosed Nuclei (%) [6]: 7%
Population Tubulin-Different-Phenotype (%) [6]: 2%
Total Cell Count [6]: 132
Population Apoptotic (%) [7]: 92%
Population Fragmented Nuclei (%) [7]: 18%
Population Healthy Nuclei (%) [7]: 70%
Population Hoechst High Intensity Objects (%) [7]: 2%
Population Membrane Permeable-Phenotype (%) [7]: 4%
Population Mitochondria Different-Phenotype (%) [7]: 0%
Population Mitotic Cells (%) [7]: 8%
Population Normal (%) [7]: 97%
Population Pyknosed Nuclei (%) [7]: 10%
Population Tubulin-Different-Phenotype (%) [7]: 1%
Total Cell Count [7]: 245
Population Apoptotic (%) [8]: 87%
Population Fragmented Nuclei (%) [8]: 15%
Population Healthy Nuclei (%) [8]: 77%
Population Hoechst High Intensity Objects (%) [8]: 0%
Population Membrane Permeable-Phenotype (%) [8]: 1%
Population Mitotic Cells (%) [8]: 12%
Population Normal (%) [8]: 99%
Population Pyknosed Nuclei (%) [8]: 7%
Total Cell Count [8]: 111
Population Apoptotic (%) [9]: 90%
Population Fragmented Nuclei (%) [9]: 17%
Population Healthy Nuclei (%) [9]: 70%
Population Hoechst High Intensity Objects (%) [9]: 2%
Population Membrane Permeable-Phenotype (%) [9]: 5%
Population Mitochondria Different-Phenotype (%) [9]: 3%
Population Mitotic Cells (%) [9]: 9%
Population Normal (%) [9]: 97%
Population Pyknosed Nuclei (%) [9]: 11%
Population Tubulin-Different-Phenotype (%) [9]: 4%
Total Cell Count [9]: 363
Population Apoptotic (%) [10]: 89%
Population Fragmented Nuclei (%) [10]: 14%
Population Healthy Nuclei (%) [10]: 73%
Population Membrane Permeable-Phenotype (%) [10]: 7%
Population Mitochondria Different-Phenotype (%) [10]: 4%
Population Mitotic Cells (%) [10]: 10%
Population Tubulin-Different-Phenotype (%) [10]: 3%
Total Cell Count [10]: 172
Population Apoptotic (%) [11]: 85%
Population Fragmented Nuclei (%) [11]: 18%
Population Healthy Nuclei (%) [11]: 66%
Population Hoechst High Intensity Objects (%) [11]: 2%
Population Membrane Permeable-Phenotype (%) [11]: 7%
Population Mitochondria Different-Phenotype (%) [11]: 3%
Population Mitotic Cells (%) [11]: 14%
Population Normal (%) [11]: 97%
Population Pyknosed Nuclei (%) [11]: 14%
Population Tubulin-Different-Phenotype (%) [11]: 5%
Total Cell Count [11]: 338
Population Apoptotic (%) [12]: 100%
Population Fragmented Nuclei (%) [12]: 14%
Population Healthy Nuclei (%) [12]: 76%
Population Hoechst High Intensity Objects (%) [12]: 1%
Population Membrane Permeable-Phenotype (%) [12]: 2%
Population Mitochondria Different-Phenotype (%) [12]: 2%
Population Mitotic Cells (%) [12]: 0%
Population Normal (%) [12]: 98%
Population Pyknosed Nuclei (%) [12]: 8%
Population Tubulin-Different-Phenotype (%) [12]: 2%
Total Cell Count [12]: 179
